According to ChEMBL document CHEMBL1134454, “Synthesis and evaluation of oxodioxolenylmethyl carbamate prodrugs of pseudomycins” (2001):
Converted amounts (≈) assume the structure as drawn. Bridge positions count the residues as written; N and C are the ends. Square brackets hold non-standard residues; d marks the D form. Peptide text beside a SMILES is read from it. * marks the point of attachment. Tetradecanoyl(3R-OH) = CCCCCCCCCCC[C@@H](O)CC(=O)*; Asp(3S-OH) = N[C@H](C(=O)O)[C@H](O)C(=O)O; Thr(4-Cl) = N[C@H](C(=O)O)[C@H](O)CCl; aThr = C[C@H](O)[C@H](N)C(=O)O; dDab = NCC[C@@H](N)C(=O)O; Dab = NCC[C@H](N)C(=O)O; Dhb = C/C=C(\N)C(=O)O

Tests used:
[1] = organism: Mus musculus; experiment: Evaluated for tail vein toxicity assay in male ICR mice; Partial positive; format: functional, organism-based
[2] = system: Candida albicans; experiment: In vitro potency against Candida albicans; format: functional
Procedure, shortened: (§1)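 Broth microdilution in Sabouraud broth. Compounds were dissolved in DMSO and diluted to 20 μg/mL final in the first well, then serially 2-fold. Yeasts were grown on Sabouraud dextrose agar at 35 °C for 24 h, suspended in saline and adjusted to 2×10^5/mL in broth. A. fumigatus spores were taken from potato dextrose agar mycelia into 0.1% Tween 80/saline. MIC was the lowest concentration giving 90–100% visible growth inhibition versus controls.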

[3] = organism: Mus musculus; experiment: Drug concentration required to achieve 50% survival of fungal infection compared with untreated animals in experiment 1.; format: functional
Procedure, shortened: (§2)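 Outbred male ICR mice (18–20 g), X-irradiated 400 r 24 h before infection. C. albicans A26 blastospores, 2×10^6 per mouse, given iv by lateral tail vein. Dosed 0.2 mL at 20, 10 and 5 mg/kg at 0, 4, 24 and 48 h post-infection, in 4.0% hydroxypropyl cyclodextrin/sodium acetate pH 7.0/1.75% dextrose. Survival followed 7 days; ED50 by Reed and Muench.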

[4] = system: Cryptococcus neoformans; experiment: In vitro potency against Cryptococcus neoformans; format: functional; procedure, shortened: as §1
[5] = system: Aspergillus fumigatus; experiment: In vitro potency against Aspergillus fumigatus; format: functional; procedure, shortened: as §1
[6] = organism: Mus musculus; experiment: Evaluated for tail vein toxicity assay in male ICR mice; Positive; format: functional, organism-based
[7] = organism: Mus musculus; experiment: Drug concentration required to achieve 50% survival of fungal infection compared with untreated animals in experiment 2.; format: functional; procedure, shortened: as §2
[8] = organism: Mus musculus; experiment: Evaluated for tail vein toxicity assay in male ICR mice; Negative; format: functional, organism-based

SMILES | Activity [1] | MIC [2] [mg/L] | ED50 [3] [mg/kg] | MIC [4] [mg/L] | MIC [5] [mg/L] | Activity [6] | ED50 [7] [mg/kg] | Activity [8]
C/C=C1\NC(=O)[C@H]([C@H](C)O)NC(=O)[C@H](CCN)NC(=O)[C@H](CCCCNC(=O)OCc2oc(=O)oc2C)NC(=O)[C@H](CC(=O)O)NC(=O)[C@@H](CCNC(=O)OCc2oc(=O)oc2C)NC(=O)[C@@H](NC(=O)C[C@H](O)CCCCCCCCCCC)COC(=O)[C@H]([C@H](O)CCl)NC(=O)[C@H]([C@H](O)C(=O)O)NC1=O | Partial positive | 5 (≈ 3.29 µM) | 7.07 | 0.3 (≈ 0.197 µM) | > 20 | – | – | –
C/C=C1\NC(=O)[C@H]([C@H](C)O)NC(=O)[C@H](CCN)NC(=O)[C@H](CCCCN)NC(=O)[C@H](CC(=O)O)NC(=O)[C@@H](CCN)NC(=O)[C@@H](NC(=O)C[C@H](O)CCCCCCCCCCCCC)COC(=O)[C@H]([C@H](O)CCl)NC(=O)[C@H]([C@H](O)C(=O)O)NC1=O | – | 0.312 (≈ 0.252 µM) | 7.8 | < 0.02 | 10 (≈ 8.09 µM) | Positive | 12.4 | –
C/C=C1\NC(=O)[C@H]([C@H](C)O)NC(=O)[C@H](CCNC(=O)OCc2oc(=O)oc2C)NC(=O)[C@H](CCCCNC(=O)OCc2oc(=O)oc2C)NC(=O)[C@H](CC(=O)O)NC(=O)[C@@H](CCNC(=O)OCc2oc(=O)oc2C)NC(=O)[C@@H](NC(=O)C[C@H](O)CCCCCCCCCCCCC)COC(=O)[C@H]([C@H](O)CCl)NC(=O)[C@H]([C@H](O)C(=O)O)NC1=O | – | > 20 | 12.4 | 5 (≈ 2.93 µM) | > 20 | – | 10.8 | Negative
C/C=C1\NC(=O)[C@H]([C@H](C)O)NC(=O)[C@H](CCNC(=O)OCc2oc(=O)oc2C)NC(=O)[C@H](CCCCN)NC(=O)[C@H](CC(=O)O)NC(=O)[C@@H](CCN)NC(=O)[C@@H](NC(=O)C[C@H](O)CCCCCCCCCCC)COC(=O)[C@H]([C@H](O)CCl)NC(=O)[C@H]([C@H](O)C(=O)O)NC1=O | – | 5 (≈ 3.67 µM) | 5.95 | 1.3 (≈ 0.953 µM) | > 20 | – | – | Negative
C/C=C1\NC(=O)[C@H]([C@H](C)O)NC(=O)[C@H](CCNC(=O)OCc2oc(=O)oc2C)NC(=O)[C@H](CCCCNC(=O)OCc2oc(=O)oc2C)NC(=O)[C@H](CC(=O)O)NC(=O)[C@@H](CCNC(=O)OCc2oc(=O)oc2C)NC(=O)[C@@H](NC(=O)C[C@H](O)CCCCCCCCCCC)COC(=O)[C@H]([C@H](O)CCl)NC(=O)[C@H]([C@H](O)C(=O)O)NC1=O | – | > 20 | 6.85 | 10 (≈ 5.97 µM) | > 20 | – | 7.8 | Negative
C/C=C1\NC(=O)[C@H]([C@H](C)O)NC(=O)[C@H](CCN)NC(=O)[C@H](CCCCN)NC(=O)[C@H](CC(=O)O)NC(=O)[C@@H](CCN)NC(=O)[C@@H](NC(=O)C[C@H](O)CCCCCCCCCCC)COC(=O)[C@H]([C@H](O)CCl)NC(=O)[C@H]([C@H](O)C(=O)O)NC1=O [PSEUDOMYCIN B] ({Tetradecanoyl(3R-OH)}-S[dDab]DK[Dab][aThr][Dhb][Asp(3S-OH)][Thr(4-Cl)]; ester 1-C) | – | 0.625 (≈ 0.517 µM) | – | 0.078 (≈ 0.0646 µM) | > 20 | Positive | 3.8 | –
C/C=C1\NC(=O)[C@H]([C@H](C)O)NC(=O)[C@H](CCNC(=O)OCc2oc(=O)oc2C)NC(=O)[C@H](CCCCN)NC(=O)[C@H](CC(=O)O)NC(=O)[C@@H](CCN)NC(=O)[C@@H](NC(=O)C[C@H](O)CCCCCCCCCCCCC)COC(=O)[C@H]([C@H](O)CCl)NC(=O)[C@H]([C@H](O)C(=O)O)NC1=O | Partial positive | – | 9 | – | – | – | – | –
C/C=C1\NC(=O)[C@H]([C@H](C)O)NC(=O)[C@H](CCN)NC(=O)[C@H](CCCCNC(=O)OCc2oc(=O)oc2C)NC(=O)[C@H](CC(=O)O)NC(=O)[C@@H](CCNC(=O)OCc2oc(=O)oc2C)NC(=O)[C@@H](NC(=O)C[C@H](O)CCCCCCCCCCCCC)COC(=O)[C@H]([C@H](O)CCl)NC(=O)[C@H]([C@H](O)C(=O)O)NC1=O | Partial positive | – | > 20 | – | – | – | – | –
